In ChEMBL document CHEMBL3286292, “Synthesis and antimicrobial activity of amine linked bis- and tris-heterocycles” (2014):

What was measured:
Assay type in all cases: functional
Klebsiella pneumoniae [1] = experiment: Antibacterial activity against Klebsiella pneumoniae assessed as growth inhibition at 50 ug/well after 24 hrs by agar well diffusion method; settings: read-out: DIZ
Method in brief: (§1)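 Agar well diffusion on […] swabbed with a 24 h broth culture. Samples were dissolved in DMSO and loaded at three per-well amounts into 6 mm wells. Incubation was 37 °C for 24 h, then inhibition zone diameter was read in mm. DMSO served as the negative control. Runs were in duplicate and averaged.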

Penicillium chrysogenum [2] = experiment: Fungicidal activity against Penicillium chrysogenum after 48 hrs
Bacillus subtilis [3] = experiment: Bactericidal activity against Bacillus subtilis after 24 hrs
Staphylococcus aureus [4] = experiment: Bactericidal activity against Staphylococcus aureus after 24 hrs
Staphylococcus aureus [5] = experiment: Antibacterial activity against Staphylococcus aureus assessed as growth inhibition at 100 ug/well after 24 hrs by agar well diffusion method; settings: read-out: DIZ; method in brief: as §1
Aspergillus niger [6] = experiment: Antifungal activity against Aspergillus niger assessed as growth inhibition after 48 hrs by broth dilution method
Method in brief: (§2)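 Tube broth dilution with nutrient broth as diluent. Compound dilutions were added to fungal cultures and incubated at 28 °C for 48 h. A solvent control without sample was included. MIC was the lowest concentration with no visible growth or turbidity.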

Klebsiella pneumoniae [7] = experiment: Antibacterial activity against Klebsiella pneumoniae assessed as growth inhibition at 25 ug/well after 24 hrs by agar well diffusion method; settings: read-out: DIZ; method in brief: as §1
Pseudomonas aeruginosa [8] = experiment: Antibacterial activity against Pseudomonas aeruginosa assessed as growth inhibition at 100 ug/well after 24 hrs by agar well diffusion method; settings: read-out: DIZ; method in brief: as §1
Staphylococcus aureus [9] = experiment: Antibacterial activity against Staphylococcus aureus assessed as growth inhibition at 50 ug/well after 24 hrs by agar well diffusion method; settings: read-out: DIZ; method in brief: as §1
Bacillus subtilis [10] = experiment: Antibacterial activity against Bacillus subtilis assessed as growth inhibition after 24 hrs by broth dilution method
Method in brief: (§3)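 Tube broth dilution with fresh nutrient broth as diluent and a 24 h old bacterial culture. Compound dilutions were added to the tubes, which were incubated at 37 °C for 24 h. Solvent control without sample was run in parallel. MIC was the lowest concentration showing no visible turbidity.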

Staphylococcus aureus [11] = experiment: Antibacterial activity against Staphylococcus aureus assessed as growth inhibition after 24 hrs by broth dilution method; method in brief: as §3
Penicillium chrysogenum [12] = experiment: Antifungal activity against Penicillium chrysogenum assessed as growth inhibition after 48 hrs by broth dilution method; method in brief: as §2
Pseudomonas aeruginosa [13] = experiment: Antibacterial activity against Pseudomonas aeruginosa assessed as growth inhibition at 25 ug/well after 24 hrs by agar well diffusion method; settings: read-out: DIZ; method in brief: as §1
Pseudomonas aeruginosa [14] = experiment: Antibacterial activity against Pseudomonas aeruginosa assessed as growth inhibition at 50 ug/well after 24 hrs by agar well diffusion method; settings: read-out: DIZ; method in brief: as §1
Pseudomonas aeruginosa [15] = experiment: Antibacterial activity against Pseudomonas aeruginosa assessed as growth inhibition after 24 hrs by broth dilution method; method in brief: as §3
Bacillus subtilis [16] = experiment: Antibacterial activity against Bacillus subtilis assessed as growth inhibition at 50 ug/well after 24 hrs by agar well diffusion method; settings: read-out: DIZ; method in brief: as §1
Aspergillus niger [17] = experiment: Fungicidal activity against Aspergillus niger after 48 hrs
Bacillus subtilis [18] = experiment: Antibacterial activity against Bacillus subtilis assessed as growth inhibition at 100 ug/well after 24 hrs by agar well diffusion method; settings: read-out: DIZ; method in brief: as §1
Staphylococcus aureus [19] = experiment: Antibacterial activity against Staphylococcus aureus assessed as growth inhibition at 25 ug/well after 24 hrs by agar well diffusion method; settings: read-out: DIZ; method in brief: as §1
Pseudomonas aeruginosa [20] = experiment: Bactericidal activity against Pseudomonas aeruginosa after 24 hrs
Staphylococcus aureus [21] = experiment: Ratio of MBC to MIC for Staphylococcus aureus
Klebsiella pneumoniae [22] = experiment: Antibacterial activity against Klebsiella pneumoniae assessed as growth inhibition after 24 hrs by broth dilution method; method in brief: as §3
Aspergillus niger [23] = experiment: Antifungal activity against Aspergillus niger assessed as inhibition of spore germination at 25 ug/well after 48 hrs by agar well diffusion method; settings: read-out: DIZ
Method in brief: (§4)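 Well diffusion using 6 mm bored wells loaded with DMSO solutions at three per-well amounts, with a DMSO negative control. Plates were held at 28 °C for 48 h, then zone of inhibition diameter was measured in mm. Runs were in duplicate and averaged.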

Aspergillus niger [24] = experiment: Antifungal activity against Aspergillus niger assessed as inhibition of spore germination at 50 ug/well after 48 hrs by agar well diffusion method; settings: read-out: DIZ; method in brief: as §4
Aspergillus niger [25] = experiment: Ratio of MFC to MIC for Aspergillus niger
Klebsiella pneumoniae [26] = experiment: Antibacterial activity against Klebsiella pneumoniae assessed as growth inhibition at 100 ug/well after 24 hrs by agar well diffusion method; settings: read-out: DIZ; method in brief: as §1
Bacillus subtilis [27] = experiment: Antibacterial activity against Bacillus subtilis assessed as growth inhibition at 25 ug/well after 24 hrs by agar well diffusion method; settings: read-out: DIZ; method in brief: as §1
Klebsiella pneumoniae [28] = experiment: Bactericidal activity against Klebsiella pneumoniae after 24 hrs

SMILES	zone of inhibition at 50 µg/disc (Klebsiella pneumoniae [1])	MFC (Penicillium chrysogenum [2])	MBC (Bacillus subtilis [3])	MBC (Staphylococcus aureus [4])	zone of inhibition at 100 µg/disc (Staphylococcus aureus [5])	MIC (Aspergillus niger [6])	zone of inhibition at 25 µg/disc (Klebsiella pneumoniae [7])	zone of inhibition at 100 µg/disc (Pseudomonas aeruginosa [8])	zone of inhibition at 50 µg/disc (Staphylococcus aureus [9])	MIC (Bacillus subtilis [10])	MIC (Staphylococcus aureus [11])	MIC (Penicillium chrysogenum [12])	zone of inhibition at 25 µg/disc (Pseudomonas aeruginosa [13])	zone of inhibition at 50 µg/disc (Pseudomonas aeruginosa [14])	MIC (Pseudomonas aeruginosa [15])	zone of inhibition at 50 µg/disc (Bacillus subtilis [16])	MFC (Aspergillus niger [17])	zone of inhibition at 100 µg/disc (Bacillus subtilis [18])	zone of inhibition at 25 µg/disc (Staphylococcus aureus [19])	MBC (Pseudomonas aeruginosa [20])	other results
Clc1ccc(-c2c[nH]c(Nc3cc(-c4ccc(Cl)cc4)n(-c4nc(-c5ccc(Cl)cc5)cs4)n3)n2)cc1	34 mm	100 µg	200 µg	12.5 µg	35 mm	6.25 µg	32 mm	23 mm	33 mm	50 µg	6.25 µg	25 µg	18 mm	19 mm	50 µg	29 mm	12.5 µg	30 mm	32 mm	200 µg	Ratio (Staphylococcus aureus [21]): 2; MIC (Klebsiella pneumoniae [22]): 50 µg; zone of inhibition at 25 µg/disc (Aspergillus niger [23]): 33 mm; zone of inhibition at 50 µg/disc (Aspergillus niger [24]): 36 mm; Ratio (Aspergillus niger [25]): 2; zone of inhibition at 100 µg/disc (Klebsiella pneumoniae [26]): 38 mm; zone of inhibition at 25 µg/disc (Bacillus subtilis [27]): 27 mm; MBC (Klebsiella pneumoniae [28]): 200 µg
c1ccc(-c2csc(Nc3cc(-c4ccccc4)n(-c4nc(-c5ccccc5)cs4)n3)n2)cc1	32 mm	200 µg	200 µg	50 µg	32 mm	25 µg	30 mm	21 mm	31 mm	50 µg	12.5 µg	50 µg	17 mm	18 mm	50 µg	26 mm	100 µg	28 mm	29 mm	>200 µg	MIC (Klebsiella pneumoniae [22]): 50 µg; zone of inhibition at 25 µg/disc (Aspergillus niger [23]): 25 mm; zone of inhibition at 50 µg/disc (Aspergillus niger [24]): 28 mm; zone of inhibition at 100 µg/disc (Klebsiella pneumoniae [26]): 35 mm; zone of inhibition at 25 µg/disc (Bacillus subtilis [27]): 25 mm; MBC (Klebsiella pneumoniae [28]): >200 µg
Clc1ccc(-c2csc(Nc3cc(-c4ccc(Cl)cc4)n(-c4nc(-c5ccc(Cl)cc5)cs4)n3)n2)cc1	37 mm	200 µg	100 µg	12.5 µg	38 mm	12.5 µg	35 mm	25 mm	36 mm	25 µg	6.25 µg	50 µg	20 mm	22 mm	50 µg	32 mm	100 µg	35 mm	34 mm	200 µg	Ratio (Staphylococcus aureus [21]): 2; MIC (Klebsiella pneumoniae [22]): 25 µg; zone of inhibition at 25 µg/disc (Aspergillus niger [23]): 29 mm; zone of inhibition at 50 µg/disc (Aspergillus niger [24]): 31 mm; zone of inhibition at 100 µg/disc (Klebsiella pneumoniae [26]): 41 mm; zone of inhibition at 25 µg/disc (Bacillus subtilis [27]): 29 mm; MBC (Klebsiella pneumoniae [28]): 100 µg
